Source: ChEMBL document CHEMBL3817762, “Monoacidic Inhibitors of the Kelch-like ECH-Associated Protein 1: Nuclear Factor Erythroid 2-Related Factor 2 (KEAP1:NRF2) Protein-Protein Interaction with High Cell Potency Identified by Fragment-Based Discovery” (J Med Chem, 2016)

Assays:
Format in all cases: ADME, organism-based
[1] = Drug level in Han Wistar rat blood at 10 umol/kg, iv dosed up to 6 hrs infusions by LC-MS/MS analysis; settings: whole blood, read-out: Drug uptake
Procedure, shortened: (§1)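 Han Wistar rats (250-300 g, n=8/group) received the compound by IV infusion over 6 h at 10, 35 or 50 µmol/kg. Blood concentration was taken as the steady-state level over the 6 h infusion period.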

[2] = Drug level in Han Wistar rat blood at 35 umol/kg, iv dosed up to 6 hrs infusions by LC-MS/MS analysis; settings: whole blood, read-out: Drug uptake; procedure, shortened: as §1
[3] = Drug level in Han Wistar rat blood at 50 umol/kg, iv dosed up to 6 hrs infusions by LC-MS/MS analysis; settings: whole blood, read-out: Drug uptake; procedure, shortened: as §1
[4] = Systemic oral bioavailability in Han Wistar rat at 2 mg/kg after 24 hrs by LC-MS/MS analysis; settings: in vivo
Procedure, shortened: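 Han Wistar rats (n=3) were dosed IV and PO in a crossover design with a two-day washout. Blood was sampled over 24 h and analysed by LC/MS/MS.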

SMILES: COc1cc([C@@H](CC(=O)O)c2ccc(C)c(CN3C[C@@H](C)Oc4ccccc4S3(=O)=O)c2)cc2nnn(C)c12
- concentration at 6 h [1]: 407 nM
- concentration at 6 h [2]: 946 nM
- concentration at 6 h [3]: 1440 nM
- bioavailability [4]: 7%
